Rows were chosen to be rich in hits. Some 2.6% of all compounds tested hit in one or more screens of this group.
SENP7 block – blocks the human protease SENP7 | Q9BQF6 | recombinant SENP7, Z-RLRGG-aminoluciferin luminescence, 40 min | inhibition, % at 5 µM | hit rate 1.5% among 330,000;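 active means inhibition above about 50% at the single test dose, limit read from the data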
SENP8 block-1 – blocks human SENP8 cleavage of Nedd8 substrate; hit rate 0.64% among 360,000; inhibition, % at 20 µM; recombinant SENP8, Nedd8 substrate fluorescence; in the data active means inhibition mostly above about 40%, no sharp cut-off; inactive means mostly below about 27%
Platelet DG rel – modulates dense granule release in human platelets | human platelet-rich plasma, SFLLRN dense granule ATP release, luminescence | inhibition, %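 (compounds screened at 7.5 µM in platelet-rich plasma)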 | hit rate 0.22% among 300,000;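 active means mean replicate score, as percent of positive control, at or above 50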
SENP6 inh – SENP6 protease inhibition; Q9GZR1; Recombinant SENP6 catalytic domain, aminoluciferin luminescence; inhibition, % at 10 µM; hit rate 1.8% among 330,000; AID 2599;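 active means inhibition above about 50% at the single tested dose, limit read from the data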
SENP8 block-2 – blocks the human protease SENP8; Q96LD8; purified SENP8, Z-RLRGG-aminoluciferin cleavage, luminescence; inhibition, % at 10 µM; hit rate 1.2% among 330,000; AID 2540; in the data active means inhibition above about 50%
SENP1 inh – SENP1 (human) catalytic domain inhibition; AID 624204; Q9P0U3; inhibition, % at 10 µM; recombinant SENP1 catalytic domain, CyPet-SUMO1-YPet FRET cleavage; hit rate 0.21% among 360,000;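 active means inhibition at least 30% at 10 µM, raw YFP signal under a set limit, fluorescence ratio 0.5 to 1.5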
Target sequence (Q9P0U3 419-644 limits assumed): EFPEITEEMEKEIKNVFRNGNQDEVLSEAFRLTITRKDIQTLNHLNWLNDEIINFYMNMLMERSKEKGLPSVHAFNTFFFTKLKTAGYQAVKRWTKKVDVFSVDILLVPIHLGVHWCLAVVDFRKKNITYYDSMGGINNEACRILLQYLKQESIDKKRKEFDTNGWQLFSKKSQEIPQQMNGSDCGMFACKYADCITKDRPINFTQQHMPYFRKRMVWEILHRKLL
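Assay system – human recombinant His6-tagged SENP1 catalytic domain enzyme · Input – SENP1 enzyme, 20 pM final · Buffer or medium – Tris pH 8 buffer plus EDTA, NaCl, BME, BSA, NP40, catalase · Schedule – 50 min reaction at room temperature · Technique – FRET read of cyan and yellow fluorescence · Control set – no-enzyme wells low, DMSO-plus-enzyme wells high control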
SENP8 conf – human SENP8 inhibition, confirmed | shares compounds with SENP7 block | Recombinant SENP8, Z-RLRGG-aminoluciferin luminescence, 60 min | inhibition, % at 12.5 µM | hit rate 40% among 6,200;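 active means mean inhibition across replicates above about 50%, limit read from the data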
SENP6 conf – confirmation of human SENP6 protease inhibitors. shares compounds with SENP7 block. recombinant SENP6, Z-RLRGG-aminoluciferin luminescence. inhibition, % at 12.5 µM. hit rate 58% among 6,200
SENP7 conf – confirmation of human SENP7 protease inhibitors. recombinant SENP7, Z-RLRGG-aminoluciferin luminescence, 40 min. shares compounds with SENP7 block. hit rate 69% among 6,200. inhibition, % at 12.5 µM
Casp3 select – caspase-3 inhibition (SENP selectivity assay) | AID 488918 | inhibition, % at 12.5 µM | hit rate 60% among 6,200 | purified caspase-3, Z-DEVD-aminoluciferin luminescence, 60 min | shares compounds with SENP7 block;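 active means mean inhibition above about 50%, limit read from the data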
Target sequence (P42574 28-227 limits assumed): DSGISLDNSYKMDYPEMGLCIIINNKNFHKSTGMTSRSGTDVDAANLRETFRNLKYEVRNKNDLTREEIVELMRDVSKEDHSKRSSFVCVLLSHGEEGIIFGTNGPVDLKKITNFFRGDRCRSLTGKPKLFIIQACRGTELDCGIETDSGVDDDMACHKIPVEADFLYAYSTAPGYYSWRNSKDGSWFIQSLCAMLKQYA
Luc interf – counter-screen for SENP inhibitors: luminescence interference | AID 488919 | inhibition, % at 12.5 µM | Pre-incubated SENP8/Z-RLRGG-aminoluciferin, luciferase luminescence interference | hit rate 39% among 6,200 | shares compounds with SENP7 block;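 active means mean inhibition above about 50% when retested at one dose, limit read from the data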
Hits are given with their value.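 How the source made its calls, unless noted: active means mean inhibition above about 50% in the one-dose retest (limit read from the data); inactive means the rest.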

What do the screens show for `Cc1ccccc1-c1nc(-c2cccnc2)no1`?
SENP7 block: 53.0; SENP8 block-1: inactive; Platelet DG rel: inactive; SENP6 inh: 59.9; SENP8 block-2: inactive; SENP1 inh: inactive; SENP8 conf: inactive; SENP6 conf: 60.0; SENP7 conf: 84.3; Casp3 select: 67.1; Luc interf: inactive

Results for Cc1[nH]c(=S)c(C#N)c(C)c1Cc1ccccc1 ?
SENP7 block: inactive; SENP8 block-1: inactive; Platelet DG rel: inactive; SENP6 inh: inactive; SENP8 block-2: inactive; SENP1 inh: inactive

What do the screens show for `CCN(C[C@H]1N[C@@](CC)(C(=O)OC)[C@H]2C(=O)N(Cc3ccccc3)C(=O)[C@@H]12)C(=O)NC(C)C`?
SENP7 block: inactive; SENP8 block-1: inactive; SENP6 inh: inactive; SENP8 block-2: inactive; SENP1 inh: inactive

Results for Cc1ccccc1OCC(=O)NCCCNC(=O)c1ccco1 ?
SENP7 block: inactive; SENP8 block-1: inactive; Platelet DG rel: inactive; SENP6 inh: inactive; SENP8 block-2: inactive; SENP1 inh: inactive

Results for Cc1ccc(N(C(=O)c2snc(C(N)=O)c2N)C(C(=O)NC2CCCC2)c2ccncc2)cc1 (stereo not drawn) ?
SENP7 block: inactive; SENP8 block-1: inactive; Platelet DG rel: inactive; SENP6 inh: inactive; SENP8 block-2: inactive; SENP1 inh: inactive

Results for O=C(NCc1ccccc1)c1ccc(OC2CSC2)cc1 ?
SENP7 block: inactive; SENP8 block-1: inactive; Platelet DG rel: inactive; SENP6 inh: inactive; SENP8 block-2: inactive; SENP1 inh: inactive

How did Cc1cc(C2CCCCC2)n(O)c(=O)c1 do in these assays?
SENP7 block: inactive; SENP8 block-1: inactive; SENP6 inh: inactive; SENP8 block-2: inactive; SENP1 inh: inactive

What do the screens show for `COc1ccccc1-n1ccnc1SCC(=O)NCc1ccco1`?
SENP7 block: inactive; SENP8 block-1: inactive; Platelet DG rel: inactive; SENP6 inh: inactive; SENP8 block-2: inactive; SENP1 inh: inactive

How did CN(C)CCCN(C(=O)c1ccc2c(c1)OCCO2)c1nc2cc3c(cc2s1)OCO3 do in these assays?
SENP7 block: inactive; SENP8 block-1: inactive; Platelet DG rel: inactive; SENP6 inh: inactive; SENP8 block-2: inactive; SENP1 inh: inactive

Results for CC(=O)Nc1cccc(-c2csc(Nc3ccc(C)cn3)n2)c1 ?
SENP7 block: 58; SENP8 block-1: inactive; Platelet DG rel: inactive; SENP6 inh: 69; SENP8 block-2: inactive; SENP1 inh: inactive; SENP8 conf: 66; SENP6 conf: 64; SENP7 conf: 87; Casp3 select: inactive; Luc interf: inactive

Results for CN=C1S/C(=C\c2ccc(N3CCCC3)c(F)c2)C(=O)N1C ?
SENP7 block: 71; SENP8 block-1: inactive; Platelet DG rel: inactive; SENP6 inh: 73; SENP8 block-2: inactive; SENP1 inh: inactive; SENP8 conf: inactive; SENP6 conf: inactive; SENP7 conf: inactive; Casp3 select: inactive; Luc interf: inactive

Results for COc1cccc(-c2ccc3c(N)c(C(=O)NC4CC4)sc3n2)c1 ?
SENP7 block: inactive; SENP8 block-1: inactive; Platelet DG rel: inactive; SENP6 inh: 60; SENP8 block-2: inactive; SENP1 inh: inactive; SENP8 conf: inactive; SENP6 conf: inactive; SENP7 conf: inactive; Casp3 select: inactive; Luc interf: inactive

Results for Cc1cc(NC(=O)c2nn(C)c(C)c2Br)no1 ?
SENP7 block: inactive; SENP8 block-1: inactive; Platelet DG rel: inactive; SENP6 inh: inactive; SENP8 block-2: inactive; SENP1 inh: inactive

What do the screens show for `O=C(O)c1ccc(-c2ccccn2)s1`?
SENP7 block: inactive; SENP8 block-1: inactive; Platelet DG rel: inactive; SENP6 inh: inactive; SENP8 block-2: inactive; SENP1 inh: inactive
